# Laboratory results: ChEMBL document CHEMBL4342468, “Evolution of a 4-Benzyloxy-benzylamino Chemotype to Provide Efficacious, Potent, and Isoform Selective PPARα Agonists as Leads for Retinal Disorders” (J Med Chem, 2020)
# Target: T1, Peroxisome proliferator-activated receptor alpha (Homo sapiens) (UniProt Q07869)
# T1 sequence (whole entry): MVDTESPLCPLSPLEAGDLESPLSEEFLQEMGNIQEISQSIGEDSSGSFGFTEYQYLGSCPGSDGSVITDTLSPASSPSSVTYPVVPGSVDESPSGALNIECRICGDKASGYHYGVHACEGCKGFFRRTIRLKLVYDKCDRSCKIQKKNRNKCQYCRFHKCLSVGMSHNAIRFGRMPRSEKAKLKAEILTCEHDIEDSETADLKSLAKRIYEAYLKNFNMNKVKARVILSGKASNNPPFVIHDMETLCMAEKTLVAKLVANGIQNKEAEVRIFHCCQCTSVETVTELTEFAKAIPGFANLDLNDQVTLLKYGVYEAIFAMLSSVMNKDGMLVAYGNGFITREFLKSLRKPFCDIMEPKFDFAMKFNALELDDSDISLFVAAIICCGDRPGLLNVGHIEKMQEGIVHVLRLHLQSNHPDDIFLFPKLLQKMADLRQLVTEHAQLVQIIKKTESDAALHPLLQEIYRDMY
# Assay: Agonist activity at human PPARalpha expressed in nonhuman mammalian cells assessed as maximal increase in receptor transcriptional activity incubated for 22 to 24 hrs by luciferase reporter gene assay relative to GW590735
# Assay type: cell-based
# Conditions: not given
row,Structure (SMILES),fold change (FC)
1,Cc1cc(CNc2cccc(C(=O)O)c2)ccc1OCc1ccc(Br)cc1,1.3
2,Cc1cc(CNc2cc(F)cc(C(=O)O)c2)ccc1OCc1ccc(F)cc1,1.5
3,O=C(NO)c1cccc(NCc2ccc(OCc3ccc(F)cc3)cc2)c1,0.6
4,N#Cc1ccc(COc2ccc(CNc3cccc(C(=O)O)c3)cc2)cc1,1
5,NS(=O)(=O)c1cccc(NCc2ccc(OCc3ccc(F)cc3)cc2)c1,0.1
6,COc1ccc(COc2ccc(CNc3cccc(OC(C)(C)C(=O)O)c3)cc2)cc1,1.8
7,Cc1cc(CNc2cccc(OC(C)(C)C(=O)O)c2)ccc1OCc1ccc(F)cc1,1.6
8,C[C@H](Oc1ccc(CNc2cccc(C(=O)O)c2)cc1)c1ccc(F)cc1,1.6
9,Cc1cc(CNc2cccc(C(=O)O)c2)ccc1OCc1ccc(I)cc1,1.5
10,OB(O)c1cccc(NCc2ccc(OCc3ccc(F)cc3)cc2)c1,0.1
11,O=C(O)c1cc(Cl)cc(NCc2ccc(OCc3ccc(F)cc3)cc2)c1,1.1
12,CC(C)(Oc1cccc(NCc2ccc(OCc3ccc(C(F)(F)F)cc3)cc2)c1)C(=O)O,1.2
13,O=C(O)c1cccc(NCc2ccc(OCc3ccc(F)cc3)c(Cl)c2)c1,1.5
14,COc1ccc(CCOc2ccc(CNc3cccc(C(=O)O)c3)cc2)cc1,0.9
15,Cc1cc(CNc2cccc(C(=O)O)c2)ccc1OCc1ccc(F)cc1F,1.4
16,CS(=O)(=O)Nc1cccc(NCc2ccc(OCc3ccc(F)cc3)cc2)c1,0.1
17,O=C(O)c1cccc(NCc2ccc(OCc3cc(F)cc(F)c3)cc2)c1,1.1
18,Cc1ccc(C(=O)O)cc1NCc1ccc(OCc2ccc(F)cc2)cc1,0.3
19,Cc1cc(CNc2cccc(C(=O)O)c2)ccc1OCc1ccc(F)c(F)c1,1.6
20,O=C(O)c1cccc(NCc2ccc(OCc3ccccc3F)cc2)c1,1
21,CC(C)(Sc1cccc(NCc2ccc(OCc3ccc(F)cc3)cc2)c1)C(=O)O,1.1
22,O=C(O)c1cccc(NCc2ccc(OCCc3ccccc3)cc2)c1,0.9
23,CC(C)(Oc1cccc(NCc2ccc(OCc3ccc(F)cc3)cc2)c1)C(=O)O,2
24,O=C(O)c1cccc(NCc2ccc(OCc3ccc(F)cc3)c(F)c2)c1,1.7

# Test system: Rattus norvegicus
# Assay: Protection against STZ-induced diabetic retinopathy Brown Norway rat model assessed as reduction in vascular leakage by measuring retinal vascular permeability at 23 mg/kg, ip administered daily for 4 weeks starting at 2 weeks post STZ challenge measured per mg of total retinal protein by Evan blue dye based assay (reference value: 0.090 +/- 0.015 microg)
# Assay type: functional
# Conditions: not given
# How it was run: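 Male Brown Norway rats aged 8 weeks (legend: 7–8 weeks) made diabetic with STZ 55 mg/kg i.p.; blood glucose >350 mg/dl at day 3. Starting 2 weeks after STZ, daily i.p. compound or same-volume vehicle for 4 weeks. Under ketamine/xylazine, Evans blue 30 mg/ml at 1 µl/g given i.v. via femoral vein and circulated 2 h. Perfusion with 1% paraformaldehyde in citrate buffer, pH 4.2, at 37°C. Retina extracted in formamide 18 h at 70°C, ultracentrifuged, A620 read. Dye amount from a standard curve, normalized to total protein. Groups compared by Student's t-test, mean ± SD.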
row,Structure (SMILES),Activity [µg]
1,CC(C)(Oc1ccc(C(=O)c2ccc(Cl)cc2)cc1)C(=O)O [FENOFIBRIC ACID],0.059

# Test system: not listed separately
# Assay: Toxicity in STZ-induced diabetic retinopathy Brown Norway rat model assessed as liver weight at 23 mg/kg, ip administered daily for 4 weeks starting at 2 weeks post STZ challenge relative to body weight (reference value: 4.36 +/- 0.37%)
# Assay type: organism-based
# Conditions: in vivo
row,Structure (SMILES),Activity [%]
1,CC(C)(Oc1ccc(C(=O)c2ccc(Cl)cc2)cc1)C(=O)O [FENOFIBRIC ACID],5.79
